# ChEMBL document CHEMBL1165881, “Synthesis and cytotoxicity evaluation of (tetrahydro-beta-carboline)-1,3,5-triazine hybrids as anticancer agents” (Eur J Med Chem, 2010)
# Activity calls are given as the source filed them. The rule behind the calls is not given here.
# Key:
# KB = test: Cytotoxicity against human KB cells after 72 hrs by MTT assay; type: functional, cell-based
# Outline: (§1)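 Seeded at 5000–10000 cells/well, incubated at 37 °C in CO2 with compounds at a range of concentrations, controls included, in triplicate wells. After 72 h, MTT solution (5 mg/mL) added; absorbance read at 540 nm. % cytotoxicity = 100 × [1 − (X/R1)] versus control absorbance; IC50 by nonlinear regression. Values are means of at least two independent experiments, three determinations each.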
# PA-1 = test: Cytotoxicity against human PA1 cells after 72 hrs by MTT assay; type: functional, cell-based; details: read-out: IC50; outline: as §1
# A549 = test: Cytotoxicity against human […] cells after 72 hrs by MTT assay; type: functional, cell-based; details: read-out: IC50; outline: as §1
# K562 = test: Cytotoxicity against human K562 cells after 72 hrs by MTT assay; type: functional, cell-based; outline: as §1
# DU-145 = test: Cytotoxicity against human DU145 cells after 72 hrs by MTT assay; type: functional, cell-based; outline: as §1
# SW-620 = test: Cytotoxicity against human SW620 cells after 72 hrs by MTT assay; type: functional, cell-based; details: read-out: IC50; outline: as §1
# MIA PaCa-2 = test: Cytotoxicity against human MIAPaCa2 cells after 72 hrs by MTT assay; type: functional, cell-based; outline: as §1
# MCF7 [1] = test: Cytotoxicity against human MCF7 cells after 72 hrs by MTT assay; type: functional, cell-based; outline: as §1
# [2] = Cytotoxicity against mouse NIH/3T3 cells after 72 hrs by MTT assay; type: cell-based, NIH3T3; details: read-out: IC50; outline: as §1
# MDA-MB-231 [3] = test: Cell cycle arrest in human MDA-MB-231 cells assessed as accumulation at G1 phase at 0.5 uM after 24 hrs using propidium iodide staining by flow cytometry; type: functional
# MCF7 [4] = test: Cell cycle arrest in human MCF7 cells assessed as accumulation at G2 phase at o.74 uM after 24 hrs using propidium iodide staining by flow cytometry; type: functional
# MDA-MB-231 [5] = test: Cell cycle arrest in human MDA-MB-231 cells assessed as accumulation at G2 phase at o.74 uM after 24 hrs using propidium iodide staining by flow cytometry; type: functional
# MDA-MB-231 [6] = test: Cell cycle arrest in human MDA-MB-231 cells assessed as accumulation at S phase at o.74 uM after 24 hrs using propidium iodide staining by flow cytometry; type: functional
# MCF7 [7] = test: Cell cycle arrest in human MCF7 cells assessed as accumulation at G1 phase at 0.5 uM after 24 hrs using propidium iodide staining by flow cytometry; type: functional
# MCF7 [8] = test: Cell cycle arrest in human MCF7 cells assessed as accumulation at G1 phase at o.74 uM after 24 hrs using propidium iodide staining by flow cytometry; type: functional
# MDA-MB-231 [9] = test: Cell cycle arrest in human MDA-MB-231 cells assessed as accumulation at G2 phase at 0.5 uM after 24 hrs using propidium iodide staining by flow cytometry; type: functional
# MCF7 [10] = test: Cell cycle arrest in human MCF7 cells assessed as accumulation at S phase at 0.5 uM after 24 hrs using propidium iodide staining by flow cytometry; type: functional
# MCF7 [11] = test: Cell cycle arrest in human MCF7 cells assessed as accumulation at G2 phase at 0.5 uM after 24 hrs using propidium iodide staining by flow cytometry; type: functional
# MDA-MB-231 [12] = test: Cell cycle arrest in human MDA-MB-231 cells assessed as accumulation at S phase at 0.5 uM after 24 hrs using propidium iodide staining by flow cytometry; type: functional
# MDA-MB-231 [13] = test: Cell cycle arrest in human MDA-MB-231 cells assessed as accumulation at G1 phase at o.74 uM after 24 hrs using propidium iodide staining by flow cytometry; type: functional
# MCF7 [14] = test: Cell cycle arrest in human MCF7 cells assessed as accumulation at S phase at o.74 uM after 24 hrs using propidium iodide staining by flow cytometry; type: functional
# MDA-MB-231 [15] = test: Induction of apoptosis in human MDA-MB-231 cells assessed as appearance of fragmented nuclei at 0.5 uM after 24 hrs by Hoechst staining; type: functional, cell-based
# Outline: (§2)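 1 × 10^4 cells grown on coverslips, treated 24 h, PBS-washed, fixed in 4% paraformaldehyde 15 min. Stained with Hoechst at 1.0 ug/ml for 15 min at 4 °C, washed, mounted, and examined by fluorescence microscopy; untreated cells as control.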
# MDA-MB-231 [16] = test: Induction of apoptosis in human MDA-MB-231 cells assessed as DNA fragmentation at 0.74 uM after 24 hrs; type: functional, cell-based
# Outline: (§3)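 Treated 24 h with 0.25–0.74 range. Then 1 × 10^5 cells trypsinized, PBS-washed (4 °C, pH 7.4), lysed 10 min on ice (10 mM Tris-HCl pH 7.4, 10 mM EDTA, 0.5% SDS). RNase A 1 h at 37 °C, then proteinase K 4 h at 50 °C. DNA ethanol/sodium acetate precipitated, run on 1.5% agarose with ethidium bromide, viewed under UV.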
# MDA-MB-231 [17] = test: Induction of apoptosis in human MDA-MB-231 cells assessed as appearance of fragmented nuclei at 0.74 uM after 24 hrs by Hoechst staining; type: functional, cell-based; outline: as §2
# MCF7 [18] = test: Induction of apoptosis in human MCF7 cells assessed as DNA fragmentation at 0.74 uM after 24 hrs; type: functional, cell-based; outline: as §3
# MCF7 [19] = test: Induction of apoptosis in human MCF7 cells assessed as appearance of fragmented nuclei at 0.74 uM after 24 hrs by Hoechst staining; type: functional, cell-based; outline: as §2
# MCF7 [20] = test: Induction of apoptosis in human MCF7 cells assessed as DNA fragmentation at 0.25 uM after 24 hrs; type: functional, cell-based; outline: as §3
# MCF7 [21] = test: Induction of apoptosis in human MCF7 cells assessed as appearance of fragmented nuclei at 0.5 uM after 24 hrs by Hoechst staining; type: functional, cell-based; outline: as §2
# MDA-MB-231 [22] = test: Induction of apoptosis in human MDA-MB-231 cells assessed as DNA fragmentation at 0.25 uM after 24 hrs; type: functional, cell-based; outline: as §3
# [23] = Homo sapiens, K562, 72 h, read-out: IC50
# [24] = Homo sapiens, DU-145, 72 h, read-out: IC50
# [25] = Homo sapiens, MIA PaCa-2, 72 h, read-out: IC50
# [26] = Homo sapiens, MCF7, 72 h, read-out: IC50
Compound,"IC50 (KB; Homo sapiens, KB, 72 h) [µM]","IC50 (PA-1; Homo sapiens, PA-1, 72 h) [µM]","IC50 (A549; Homo sapiens, A549, 72 h) [µM]",IC50 (K562; [23]) [µM],IC50 (DU-145; [24]) [µM],"IC50 (SW-620; Homo sapiens, SW-620, 72 h) [µM]",IC50 (MIA PaCa-2; [25]) [µM],IC50 (MCF7 [1]; [26]) [µM],"IC50 ([2]; Mus musculus, NIH3T3, 72 h) [µM]",IC50 (KB; kb) [µM],IC50 (A549; a549) [µM],IC50 (SW-620; sw-620) [µM],"IC50 (MIA PaCa-2; mia paca-2, read-out: IC50) [µM]",also measured
COC(=O)[C@@H]1Cc2c([nH]c3ccccc23)[C@H](c2ccc(C(C)C)cc2)N1c1nc(N2CCN(C)CC2)nc(N2CCN(C)CC2)n1,6.88,0.27,1.76,6.43,2.87,1.93,1.81,5.93,1.17,–,–,–,–,–
COC(=O)[C@H]1Cc2c([nH]c3ccccc23)[C@@H](c2ccccc2)N1c1nc(N2CCN(C)CC2)nc(N2CCN(C)CC2)n1,1.83,1.79,8.62,6.45,7.76,3.24,5.88,8.28,11.4,–,–,–,–,–
COC(=O)[C@@H]1Cc2c([nH]c3ccccc23)[C@H](c2ccc(OC)cc2)N1c1nc(N2CCN(C)CC2)nc(N2CCN(C)CC2)n1 (racemic),–,2.72,–,7.13,5.35,–,–,6.06,2.33,1.46,6.3,3.32,7.37,–
COC(=O)[C@H]1Cc2c([nH]c3ccccc23)[C@H](c2ccc(C)cc2)N1c1nc(N2CCN(C)CC2)nc(N2CCN(C)CC2)n1,1.86,6.91,2.34,3.22,2.14,2.65,7,5.89,2.16,–,–,–,–,–
COC(=O)[C@@H]1Cc2c([nH]c3ccccc23)[C@@H](c2ccc(OC)cc2)N1c1nc(N2CCN(C)CC2)nc(N2CCN(C)CC2)n1 [listing 1 of 2 here],–,–,–,4.6,–,–,–,–,–,8.06,2.1,1.35,2.3,"Activity (MDA-MB-231 [3]): 64.63%; Activity (MCF7 [4]): 23.2%; Activity (MDA-MB-231 [5]): 12.98%; Activity (MDA-MB-231 [6]): 21.91%; Activity (MCF7 [7]): 64.4%; Activity (MCF7 [8]): 76.68%; IC50 (PA-1; pa-1): 1.82 µM; Activity (MDA-MB-231 [9]): 12.63%; Activity (MCF7 [10]): 35.5%; Activity (MCF7 [11]): 0.09%; Activity (MDA-MB-231 [12]): 22.74%; Activity (MDA-MB-231 [13]): 65.11%; Activity (MCF7 [14]): 0.12%; IC50 (DU-145; du-145, read-out: IC50): 6.75 µM; IC50 (MCF7 [1]; mcf7, read-out: IC50): 0.74 µM; IC50 ([2]; nih3t3): 1.96 µM"
COC(=O)[C@@H]1Cc2c([nH]c3ccccc23)[C@@H](c2ccc(OC)cc2)N1c1nc(N2CCN(C)CC2)nc(N2CCN(C)CC2)n1 (racemic),–,2.03,–,–,10.5,–,–,–,–,1.87,5.67,4.26,6.35,"IC50 (K562; k562): Not Active; IC50 (MCF7 [1]; mcf7, read-out: IC50): 12.4 µM; IC50 ([2]; nih3t3): 4.78 µM"
COC(=O)[C@H]1Cc2c([nH]c3ccccc23)[C@H](c2cc(OC)c(OC)c(OC)c2)N1c1nc(N2CCN(C)CC2)nc(N2CCN(C)CC2)n1 (relative stereo),2.43,2.75,5.67,3,2.01,3.15,7.54,–,2.17,–,–,–,–,IC50 (MCF7 [1]; mcf7): Not Active
COC(=O)[C@@H]1Cc2c([nH]c3ccccc23)[C@@H](c2ccc(OC)cc2)N1c1nc(N2CCN(C)CC2)nc(N2CCN(C)CC2)n1 [listing 2 of 2 here],–,–,–,–,–,–,–,–,–,–,–,–,–,Activity (MDA-MB-231 [15]): Active; Activity (MDA-MB-231 [16]): Active; Activity (MDA-MB-231 [17]): Active; Activity (MCF7 [18]): Active; Activity (MCF7 [19]): Active; Activity (MCF7 [20]): Active; Activity (MCF7 [21]): Active; Activity (MDA-MB-231 [22]): Active
COC(=O)[C@@H]1Cc2c([nH]c3ccccc23)[C@@H](c2ccc(C(C)C)cc2)N1c1nc(N2CCN(C)CC2)nc(N2CCN(C)CC2)n1,3.73,2.89,1.75,2.24,–,5.92,–,6.73,2.63,–,–,–,–,IC50 (DU-145; du-145): Not Active; IC50 (MIA PaCa-2; mia paca-2): Not Active
